TAAR1 antag = antagonists of human TAAR1; Q96RJ0; CHO RD-HGA16 TAAR1, Fluo-8 calcium fluorescence, antagonist; inhibition, % at 3 µM; 360,000 compounds, 1.5% hits; AID 624466;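 active means inhibition above a per-plate cutoff, the mean inhibition of test compounds on that plate plus 3 SD, cut at about 49% in these data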
Target sequence (Q96RJ0 whole entry, looked up): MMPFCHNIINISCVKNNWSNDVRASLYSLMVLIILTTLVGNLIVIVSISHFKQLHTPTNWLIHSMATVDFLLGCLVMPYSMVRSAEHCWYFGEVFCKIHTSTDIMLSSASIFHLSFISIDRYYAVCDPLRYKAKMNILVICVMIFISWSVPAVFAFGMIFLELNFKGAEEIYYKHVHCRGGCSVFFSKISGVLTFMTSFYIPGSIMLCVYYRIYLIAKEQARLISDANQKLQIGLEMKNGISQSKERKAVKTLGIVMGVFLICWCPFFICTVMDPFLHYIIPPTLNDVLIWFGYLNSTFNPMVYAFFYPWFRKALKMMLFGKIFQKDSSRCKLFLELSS
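System: CHO RD-HGA16 cells bearing hTAAR1. Reagent: EC80 β-phenethylamine stimulus. Schedule: seeding 17-24 h prior, 75-min 37 °C, 30-min RT dye loading. Signal: Fluo-8 intracellular calcium dye fluorescence, real-time kinetic reads. Read-out: % inhibition from peak post-agonist over basal fluorescence ratio. Benchmarks: vehicle wells and EC80 agonist wells. Replicates: n of 1.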
GPR7 antag = human neuropeptides B/W receptor 1 antagonism | P48145 | 290,000 compounds, 1.1% hits | GPR7-expressing cells, fluorescence antagonist assay | inhibition, % at 4.4 µM; in the data active means inhibition above about 16%, passing the limit was not always enough;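 further: cells stimulated with the agonist NPW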
Target sequence (P48145 whole entry, looked up): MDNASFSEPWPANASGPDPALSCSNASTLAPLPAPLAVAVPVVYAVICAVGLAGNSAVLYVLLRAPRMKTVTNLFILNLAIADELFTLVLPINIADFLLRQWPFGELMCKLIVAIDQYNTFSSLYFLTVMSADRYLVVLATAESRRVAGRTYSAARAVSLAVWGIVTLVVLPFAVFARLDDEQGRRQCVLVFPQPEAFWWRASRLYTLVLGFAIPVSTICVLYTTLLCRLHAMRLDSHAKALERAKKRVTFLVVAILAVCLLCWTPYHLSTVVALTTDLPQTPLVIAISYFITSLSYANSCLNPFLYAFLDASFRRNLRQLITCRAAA
OX1R antag-1 = antagonists of human orexin 1 receptor (OX1R); O43613; OX1R-expressing cells, FRET antagonist read-out; inhibition, % at 6.6 µM; 330,000 compounds, 1.8% hits; in the data active means inhibition mostly above about 38%, no sharp cut-off; inactive means mostly below about 40%
TAAR1 ag = human TAAR1 agonism. 360,000 compounds, 0.99% hits. CHO RD-HGA16 TAAR1, Fluo-8 calcium fluorescence; vehicle wells 0%, saturating PEA agonist 100%. AID 624467. activation, % at 3 µM. Q96RJ0;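 active means activation above the mean activation of all test compounds in the run plus 3 SD, cut at about 38% in these data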
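Signal – calcium-sensitive Fluo-8 signal, excitation 470-495, emission 515-575 nm · System – RD-HGA16 (CHO) cells co-expressing Gα16 and hTAAR1 · Incubation – 17-24 h seeding, 75 min 37 °C dye, 30 min RT · Compound dosing – 3 µM single concentration · Repeats – no replicates (n 1)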
OX1R antag-2 = antagonists of human orexin 1 receptor; O43613; CHO/OX1R cells, Fluo-8 calcium fluorescence, orexin A; inhibition, % at 5 µM; 330,000 compounds, 0.43% hits;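 active means inhibition above its plate's threshold, mean inhibition of all tested compounds on the plate plus 3 SD, cut at about 37% in these data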
CHO parental Ca = counter-screen for OX1R antagonists: effect in parental CHO cells. 330,000 compounds, 0.63% hits. inhibition, % at 5.6 µM. AID 463079. parental CHO-K1, ATP-induced calcium, Fluo-8 fluorescence;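 active means inhibition above that plate's mean sample inhibition plus 3 SD, cut at about 26% in these data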
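Assay system: parental CHO cells; Read-out basis: percent inhibition of ATP-evoked calcium rise, normalized to controls; Benchmarks: ATP and no-ATP DMSO wells; Compound dosing: single nominal dose of 5.6 µM per compound; Signal: Fluo-8 calcium dye fluorescence; Also added: ATP as calcium-mobilizing challenge; Repeats: singlicate.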
A number is an active result; n = inactive; x = no result given. This is a sample that favours compounds with a hit; in the whole collection about 4.6% have one here.

SMILES | TAAR1 antag | GPR7 antag | OX1R antag-1 | TAAR1 ag | OX1R antag-2 | CHO parental Ca
Cc1nc2ccccc2c(=O)n1-c1ccncc1 | n | n | n | n | n | n
Cc1cc(N2CCNC[C@H]2C)ccc1N1CCN[C@H](C)C1 | n | x | x | n | x | x
CN(C)C(=O)Oc1ccc2c(c1)O/C(=C\c1cccc(Cl)c1)C2=O | n | n | n | n | n | n
CN1CCc2cccc(Cl)c2CC1 | 86 | x | n | 102 | n | n
COc1cccc(N=Nc2c(O)[nH]c(=S)[nH]c2=O)c1 | n | n | 69 | n | n | n
COC(=O)C1=C(c2ccccc2OCc2ccccc2)C[C@@H]2CC[C@H]1N2C(=O)NCc1ccc(Br)cc1 | n | x | n | n | n | n
O=c1[nH]c(=S)[nH]c(O)c1N=Nc1ccc2c(c1)OCO2 | n | n | 75 | n | n | n
Cc1ccc(OCCSC2=NN2c2cc(C)nc(N)n2)cc1 | n | n | n | n | n | n
COc1ccc(CN2CCN(C(=O)COc3cccc(C)c3)CC2)c(OC)c1 | n | n | x | n | x | x
O=c1[nH]c2ccccc2n1C1CCN(C(c2cccc3ccccc23)c2nnnn2Cc2ccccc2)CC1 (configuration not stated) | 50 | x | x | n | x | x
Cc1ccc(-c2nc3ccccc3c(=O)n2-c2ncccc2C)cc1 | n | n | n | n | n | n
CCC(=NCC1CCCO1)c1c(O)n(-c2ccc(Cl)cc2)c(=O)[nH]c1=O (configuration not stated) | n | n | n | n | n | n
CC[C@@H]1C[C@H]2CC[C@H](O2)[C@H](C)C(=O)O[C@@H](C)C[C@@H]2CC[C@@H](O2)[C@@H](C)C(=O)O[C@H](C)C[C@H]2CC[C@H](O2)[C@H](C)C(=O)O[C@@H](C)C[C@@H]2CC[C@@H](O2)[C@@H](C)C(=O)O1 | n | x | x | n | x | x
CC1=C(O)C(=O)C=C2C1=CC=C1C2(C)CCC2(C)C3CC(C)(C(=O)O)CCC3(C)CCC12C (configuration not stated) | 74 | x | x | 41 | x | x
N#Cc1ccc2nc(-c3ccc(CN4CCC(n5nnc6ccccc65)CC4)cc3)c(-c3ccccc3)nc2c1 | n | x | x | n | x | x
COc1ccc(-n2nnnc2C(c2cccc(OC)c2OC)N2CCC(n3c(=O)[nH]c4ccccc43)CC2)cc1 (configuration not stated) | 56 | x | x | n | x | x
CCC(=NCc1ccc2c(c1)OCO2)c1c(O)n(C2CCCCC2)c(=O)[nH]c1=O | n | n | n | n | n | 26
COc1ccc(-c2cc(=NCCCCCC(=O)O)c3cc(C)ccc3o2)cc1 | n | n | x | n | x | x
COc1ccc2c(C)c(CC(=O)N3C[C@H]4C[C@@H](C3)c3cccc(=O)n3C4)c(=O)oc2c1C | n | n | n | n | n | n
COc1ccccc1CN1CCN(C(=O)COc2cccc(C)c2)CC1 | n | 15 | n | n | n | n
COC(=O)C1=C(c2ccccc2OCc2ccccc2)C[C@@H]2CC[C@H]1N2C(=O)NCc1ccc(C(F)(F)F)cc1 | n | x | n | n | n | n
COC(=O)C1=C(c2cc3ccccc3o2)C[C@@H]2CC[C@H]1N2C(=O)NCc1cccc2ccccc12 | n | x | 69 | n | n | n
COc1ccc(-n2nnnc2C(c2ccccc2)N2CCC(n3c(=O)[nH]c4ccccc43)CC2)cc1 (configuration not stated) | 67 | x | x | n | x | x
CN1C(=O)CN=C(c2ccccc2Cl)c2cc(Br)ccc21 | n | n | n | n | n | n
COc1ccc(C(c2nnnn2-c2c(C)cccc2C)N2CCC(n3c(=O)[nH]c4ccccc43)CC2)cc1 (configuration not stated) | n | x | x | n | x | x
SMILES | TAAR1 antag | GPR7 antag | OX1R antag-1 | TAAR1 ag | OX1R antag-2 | CHO parental Ca
O=c1[nH]c(=S)[nH]c(O)c1N=Nc1cc2c(cc1[N+](=O)[O-])OCO2 | n | n | n | n | n | n
COC(=O)C1=C(c2ccc(F)cc2OCc2ccccc2)C[C@@H]2CC[C@H]1N2C(=O)NCc1ccc(C(F)(F)F)cc1 | 53 | x | n | n | n | n
OCCN1C2CCC1CC(O)(c1ccc(F)cc1)C2 (configuration not stated) | n | n | n | n | n | n
CCOC(=O)c1ccc(-[n+]2c(-c3ccccc3)cc(-c3ccccc3)cc2-c2ccccc2)cc1 | x | x | n | x | n | n
O=c1[nH]c2ccccc2n1C1CCN(C(CCc2ccccc2)c2nnnn2C2CCCC2)CC1 (configuration not stated) | 56 | x | x | n | x | x
O=c1[nH]c2ccccc2n1C1CCN(C(c2ccccc2OC(F)(F)F)c2nnnn2-c2ccc3c(c2)OCCO3)CC1 (configuration not stated) | 52 | x | x | n | x | x
COC1=CC(=O)[C@]2(C=C1OC)OC[C@@H]1Oc3c(ccc4c3C=CC(C)(C)O4)C(=O)[C@@H]12 | n | x | n | n | 60 | 62
COc1cc2c(cc1OC)-c1c(OC)c(OC)c(OC)c3ccnc(c13)C2=O | x | n | 68 | x | n | n
COC1C(OC(=O)c2ccc(C)[nH]2)C(O)C(Oc2ccc3c(O)c(NC(=O)c4ccc(O)c(CC=C(C)C)c4)c(=O)oc3c2Cl)OC1(C)C (configuration not stated) | n | n | n | n | n | 32
C/C=C(\C)C(=O)OC1C(C)=C2C(C1OC(=O)CCCCC)C(C)(OC(C)=O)CC(OC(=O)CCC)C1(O)C2OC(=O)C1(C)O (configuration not stated) | x | x | n | x | 101 | 101
Cc1cc(C)c(C(=O)N2CCC3(CC2)OCCO3)c(C)c1 | n | n | n | n | n | n
COC(=O)[C@@H]1N=C(c2ccc(OC)cc2)O[C@]12C(=O)N(C)c1ccc(Cl)cc12 | n | x | x | n | x | x
O=c1[nH]c(=S)[nH]c(O)c1N=Nc1ccc(OC(F)F)cc1 | n | n | 50 | n | n | n
CCCCCSc1cc(OC)c(CCN(C)C)cc1OC | n | n | n | n | n | n
COC(=O)C1=C(c2ccc(OC(F)(F)F)cc2)C[C@@H]2CC[C@H]1N2C(=O)N1CCc2cc(OC)c(OC)cc2C1 | n | x | x | n | x | x
COc1cccc(C(c2nnnn2-c2ccc3c(c2)OCCO3)N2CCC(n3c(=O)[nH]c4ccccc43)CC2)c1OC (configuration not stated) | 79 | x | x | 51 | x | x
O=c1[nH]c(O)c(N=Nc2ccc(S(=O)(=O)N3CCOCC3)cc2)c(=O)[nH]1 | n | n | n | n | n | n
COc1ccc(-c2cc(=NCC(=O)O)c3ccccc3o2)cc1 | x | n | 64 | x | n | n
COc1cc(CNCCc2c[nH]c3ccccc23)cc(OC)c1OC | n | x | x | n | x | x
O=C1NC(=O)C(CCc2ccncc2)(CCc2ccncc2)C(=O)N1CCc1ccccc1 | n | n | n | n | n | n
O=c1c2cc(Br)ccc2[nH]c(=S)n1-c1ccccc1 | n | 29 | n | n | n | n
CN[C@H]1C[C@H]2O[C@@](C)([C@H]1OC)n1c3ccccc3c3c4c(c5c6ccccc6n2c5c31)C(=O)NC4 | x | 30 | n | x | n | n
